# Source: ChEMBL document CHEMBL4261600 (Eur J Med Chem, 2018)
# The source made the active and inactive calls.
# Tests used:
# [1] = target: Mitogen-activated protein kinase kinase kinase 11 (Homo sapiens) (UniProt Q16584); experiment: Binding affinity to wild-type human partial length MLK3 (I77 to W399 residues) expressed in bacterial expression system assessed as remaining unbound target protein level at 1000 nM by Kinomescan method relative to control
# [2] = tested on: Phosphatidylinositol 4,5-bisphosphate 3-kinase catalytic subunit alpha isoform (Homo sapiens), P42336 [H1047Y]; experiment: Binding affinity to human partial length PIK3CA H1047Y mutant (R108 to N1068 residues) expressed in mammalian expression system assessed as remaining unbound target protein level at 1000 nM by Kinomescan method relative to control
# Chain of Phosphatidylinositol 4,5-bisphosphate 3-kinase catalytic subunit alpha isoform (Homo sapiens), P42336 [H1047Y] (P42336 whole entry H1047Y, the tested form may be a part, canonical isoform): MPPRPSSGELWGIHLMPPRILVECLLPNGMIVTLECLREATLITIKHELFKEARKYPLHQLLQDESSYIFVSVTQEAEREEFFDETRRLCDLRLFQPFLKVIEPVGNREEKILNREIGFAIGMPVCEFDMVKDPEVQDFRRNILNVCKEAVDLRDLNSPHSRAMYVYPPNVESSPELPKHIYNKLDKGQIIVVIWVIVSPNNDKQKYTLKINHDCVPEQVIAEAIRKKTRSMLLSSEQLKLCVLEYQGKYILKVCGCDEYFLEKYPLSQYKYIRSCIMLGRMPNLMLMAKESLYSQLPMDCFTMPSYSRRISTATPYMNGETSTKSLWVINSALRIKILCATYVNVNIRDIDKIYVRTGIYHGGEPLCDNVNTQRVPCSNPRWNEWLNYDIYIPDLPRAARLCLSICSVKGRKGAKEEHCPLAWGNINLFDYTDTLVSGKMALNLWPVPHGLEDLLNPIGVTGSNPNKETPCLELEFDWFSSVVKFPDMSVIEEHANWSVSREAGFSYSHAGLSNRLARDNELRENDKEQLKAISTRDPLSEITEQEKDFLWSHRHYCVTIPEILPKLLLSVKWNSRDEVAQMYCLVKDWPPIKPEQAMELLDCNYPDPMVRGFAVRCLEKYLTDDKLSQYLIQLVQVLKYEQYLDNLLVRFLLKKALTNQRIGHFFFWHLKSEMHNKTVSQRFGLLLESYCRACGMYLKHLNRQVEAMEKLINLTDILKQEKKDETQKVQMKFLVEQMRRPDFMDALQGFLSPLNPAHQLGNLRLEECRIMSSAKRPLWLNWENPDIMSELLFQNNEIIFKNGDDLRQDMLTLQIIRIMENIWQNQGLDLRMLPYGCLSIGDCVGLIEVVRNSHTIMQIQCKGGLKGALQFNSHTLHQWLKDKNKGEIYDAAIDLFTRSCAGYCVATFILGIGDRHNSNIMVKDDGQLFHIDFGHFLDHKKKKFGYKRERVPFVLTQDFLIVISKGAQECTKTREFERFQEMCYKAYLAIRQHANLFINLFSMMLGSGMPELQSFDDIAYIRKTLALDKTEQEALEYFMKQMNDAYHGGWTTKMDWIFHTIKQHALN
# How it was run: (§1)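 KINOMEscan competition-binding profiling across the panel of 468 kinases and mutants, with inhibitor tested at 1 μM. Binding is expressed as percent of control, with DMSO as the reference control.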
# [3] = target: Serine/threonine-protein kinase 16 (Homo sapiens) (UniProt O75716); experiment: Binding affinity to wild-type human partial length STK16 (G11 to I305 residues) expressed in bacterial expression system assessed as remaining unbound target protein level at 1000 nM by Kinomescan method relative to control
# [4] = target: Serine/threonine-protein kinase haspin (Homo sapiens) (UniProt Q8TF76); experiment: Binding affinity to wild-type human partial length HASPIN (I452 to K798 residues) expressed in mammalian expression system assessed as remaining unbound target protein level at 1000 nM by Kinomescan method relative to control
# How it was run: (§2)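 KINOMEscan binding panel of 468 kinases/mutants. Inhibitor was tested at a single concentration of 1 μM. Binding is reported as percent of control, defined relative to a DMSO control.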
# [5] = target: Ephrin type-A receptor 4 (Homo sapiens) (UniProt P54764); experiment: Binding affinity to wild-type human partial length EPHA4 (T601 to R897 residues) expressed in bacterial expression system assessed as remaining unbound target protein level at 1000 nM by Kinomescan method relative to control
# [6] = target: Cyclin-dependent kinase 4/cyclin D1 (Homo sapiens) (UniProt P11802+P24385); experiment: Binding affinity to wild-type human full length CDK4/cyclinD1 (M1 to E303 residues) expressed in mammalian expression system assessed as remaining unbound target protein level at 1000 nM by Kinomescan method relative to control
# How it was run: (§3)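 KINOMEscan competitive binding profile at 1 μM inhibitor. Remaining target binding reported as percent of DMSO control.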
# [7] = tested on: Leucine-rich repeat serine/threonine-protein kinase 2 (Homo sapiens), Q5S007 [G2019S]; experiment: Binding affinity to human partial length LRRK2 G2019S mutant (H970 to E2527 residues) expressed in mammalian expression system assessed as remaining unbound target protein level at 1000 nM by Kinomescan method relative to control; how it was run: as §1
# Chain of Leucine-rich repeat serine/threonine-protein kinase 2 (Homo sapiens), Q5S007 [G2019S] (Q5S007 whole entry G2019S, the tested form may be a part): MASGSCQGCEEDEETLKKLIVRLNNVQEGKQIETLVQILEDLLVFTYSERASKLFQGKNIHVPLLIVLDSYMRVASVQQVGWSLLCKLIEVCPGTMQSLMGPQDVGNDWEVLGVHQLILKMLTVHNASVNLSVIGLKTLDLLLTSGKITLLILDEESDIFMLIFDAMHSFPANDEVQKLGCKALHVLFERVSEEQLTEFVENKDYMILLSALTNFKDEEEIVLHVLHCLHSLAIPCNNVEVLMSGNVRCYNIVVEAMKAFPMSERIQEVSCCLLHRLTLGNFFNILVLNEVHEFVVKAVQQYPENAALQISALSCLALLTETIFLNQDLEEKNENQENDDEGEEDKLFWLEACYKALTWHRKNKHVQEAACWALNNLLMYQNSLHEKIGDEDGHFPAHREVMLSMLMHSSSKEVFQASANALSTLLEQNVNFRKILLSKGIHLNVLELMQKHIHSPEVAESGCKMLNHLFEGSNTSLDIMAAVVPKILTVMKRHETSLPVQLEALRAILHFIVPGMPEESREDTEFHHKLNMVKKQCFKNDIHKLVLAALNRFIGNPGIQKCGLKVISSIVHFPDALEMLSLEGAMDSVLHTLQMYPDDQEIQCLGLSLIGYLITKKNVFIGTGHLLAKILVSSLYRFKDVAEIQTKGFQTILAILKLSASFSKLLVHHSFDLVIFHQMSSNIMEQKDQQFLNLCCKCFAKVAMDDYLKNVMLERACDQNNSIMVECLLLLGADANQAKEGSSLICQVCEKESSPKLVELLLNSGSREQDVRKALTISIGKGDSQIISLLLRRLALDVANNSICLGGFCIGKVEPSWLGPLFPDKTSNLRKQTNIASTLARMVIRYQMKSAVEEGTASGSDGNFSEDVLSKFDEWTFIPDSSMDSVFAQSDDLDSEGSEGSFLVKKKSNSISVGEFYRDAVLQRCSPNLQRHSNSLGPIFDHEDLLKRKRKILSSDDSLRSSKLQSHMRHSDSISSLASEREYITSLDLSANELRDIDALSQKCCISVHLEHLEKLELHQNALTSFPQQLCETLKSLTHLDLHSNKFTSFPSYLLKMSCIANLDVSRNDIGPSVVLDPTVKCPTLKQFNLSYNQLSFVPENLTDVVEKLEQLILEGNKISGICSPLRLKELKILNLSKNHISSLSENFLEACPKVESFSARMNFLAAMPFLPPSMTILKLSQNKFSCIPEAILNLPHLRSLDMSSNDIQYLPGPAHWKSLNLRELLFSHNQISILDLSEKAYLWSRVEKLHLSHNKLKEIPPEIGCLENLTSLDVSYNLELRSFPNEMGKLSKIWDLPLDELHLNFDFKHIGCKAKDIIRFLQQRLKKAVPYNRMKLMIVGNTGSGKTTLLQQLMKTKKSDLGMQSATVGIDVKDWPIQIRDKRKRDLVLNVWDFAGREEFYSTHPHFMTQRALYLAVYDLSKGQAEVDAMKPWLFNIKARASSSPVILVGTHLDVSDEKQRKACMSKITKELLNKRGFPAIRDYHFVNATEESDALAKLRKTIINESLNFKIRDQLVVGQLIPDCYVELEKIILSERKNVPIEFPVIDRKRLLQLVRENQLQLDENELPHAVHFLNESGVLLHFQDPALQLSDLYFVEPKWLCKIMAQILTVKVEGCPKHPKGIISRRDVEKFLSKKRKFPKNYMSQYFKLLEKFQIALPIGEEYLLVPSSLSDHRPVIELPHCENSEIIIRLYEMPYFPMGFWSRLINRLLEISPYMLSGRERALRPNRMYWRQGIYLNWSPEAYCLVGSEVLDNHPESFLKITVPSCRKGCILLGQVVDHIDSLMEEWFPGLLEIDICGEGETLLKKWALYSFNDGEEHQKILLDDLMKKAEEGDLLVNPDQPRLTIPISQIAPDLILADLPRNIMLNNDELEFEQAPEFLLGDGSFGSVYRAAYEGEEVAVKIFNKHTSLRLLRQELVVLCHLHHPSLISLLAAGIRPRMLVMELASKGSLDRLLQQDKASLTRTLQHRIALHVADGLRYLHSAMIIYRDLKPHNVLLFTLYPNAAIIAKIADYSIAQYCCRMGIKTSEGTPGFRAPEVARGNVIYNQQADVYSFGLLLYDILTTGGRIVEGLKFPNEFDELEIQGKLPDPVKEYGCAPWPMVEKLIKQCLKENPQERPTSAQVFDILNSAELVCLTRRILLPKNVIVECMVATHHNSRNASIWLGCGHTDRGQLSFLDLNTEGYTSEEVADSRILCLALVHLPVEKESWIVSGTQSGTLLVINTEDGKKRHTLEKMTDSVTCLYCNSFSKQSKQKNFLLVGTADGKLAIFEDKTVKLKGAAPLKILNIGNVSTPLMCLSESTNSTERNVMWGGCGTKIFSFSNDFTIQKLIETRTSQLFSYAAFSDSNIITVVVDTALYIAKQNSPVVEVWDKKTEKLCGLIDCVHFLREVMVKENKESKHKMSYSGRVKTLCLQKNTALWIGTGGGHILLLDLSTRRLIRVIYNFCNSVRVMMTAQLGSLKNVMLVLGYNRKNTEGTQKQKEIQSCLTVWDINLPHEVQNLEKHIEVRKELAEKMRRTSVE
# [8] = target: Dual specificity tyrosine-phosphorylation-regulated kinase 1A (Homo sapiens) (UniProt Q13627); experiment: Binding affinity to wild-type human partial length DYRK1A (H129 to S509 residues) expressed in mammalian expression system assessed as remaining unbound target protein level at 1000 nM by Kinomescan method relative to control; how it was run: as §2
# [9] = target: Cyclin-dependent kinase 4 (Homo sapiens) (UniProt P11802); experiment: Binding affinity to wild-type human full length CDK4 (M1 to E303 residues) expressed in mammalian expression system assessed as remaining unbound target protein level at 1000 nM by Kinomescan method relative to control; how it was run: as §3
# Chain of Cyclin-dependent kinase 4 (Homo sapiens) (P11802 whole entry, the tested form may be a part): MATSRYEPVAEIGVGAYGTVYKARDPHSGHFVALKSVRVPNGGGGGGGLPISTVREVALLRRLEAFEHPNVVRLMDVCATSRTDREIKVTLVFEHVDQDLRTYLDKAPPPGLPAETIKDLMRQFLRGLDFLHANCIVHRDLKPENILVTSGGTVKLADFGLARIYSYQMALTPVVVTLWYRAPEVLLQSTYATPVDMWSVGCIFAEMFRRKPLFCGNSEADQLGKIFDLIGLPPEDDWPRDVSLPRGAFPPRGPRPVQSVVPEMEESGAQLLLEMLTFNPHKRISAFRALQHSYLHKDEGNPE
# [10] = target: Cyclin-dependent kinase 9 (Homo sapiens, UniProt P50750); experiment: Inhibition of CDK9 in human MV4-11 cells assessed as decrease in phosphorylation at Thr 186 residues up to 3 uM after 2 hrs by immunoblotting analysis; assay type: cell-based
# Chain of Cyclin-dependent kinase 9 (P50750 whole entry, the tested form may be a part): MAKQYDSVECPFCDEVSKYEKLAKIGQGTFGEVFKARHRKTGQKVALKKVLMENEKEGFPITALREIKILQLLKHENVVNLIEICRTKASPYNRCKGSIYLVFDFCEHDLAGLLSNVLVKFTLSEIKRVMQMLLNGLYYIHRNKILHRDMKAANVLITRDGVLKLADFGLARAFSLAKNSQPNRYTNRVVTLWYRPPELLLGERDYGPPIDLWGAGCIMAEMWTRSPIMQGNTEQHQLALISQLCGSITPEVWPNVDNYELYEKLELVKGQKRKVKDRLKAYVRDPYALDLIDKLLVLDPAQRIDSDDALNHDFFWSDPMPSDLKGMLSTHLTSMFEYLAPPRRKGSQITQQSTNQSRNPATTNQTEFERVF
# [11] = target: Cyclin-dependent kinase 14 (Homo sapiens) (UniProt O94921); experiment: Binding affinity to wild-type human full length PFTK1 (M1 to H451 residues) expressed in bacterial expression system assessed as remaining unbound target protein level at 1000 nM by Kinomescan method relative to control
# How it was run: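 KINOMEscan competition binding profile across a panel of 468 kinases and mutants, with the inhibitor tested at a single concentration of 1 μM. Binding is reported as percent of control, meaning signal relative to a DMSO control.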
# [12] = target: Fibroblast growth factor receptor 3 (Homo sapiens) (UniProt P22607); experiment: Binding affinity to wild-type human partial length FGFR3 (R442 to S771 residues) expressed in bacterial expression system assessed as remaining unbound target protein level at 1000 nM by Kinomescan method relative to control
# [13] = target: Tyrosine-protein kinase Fes/Fps (Homo sapiens) (UniProt P07332); experiment: Binding affinity to wild-type human partial length FES (I527 to R822 residues) expressed in bacterial expression system assessed as remaining unbound target protein level at 1000 nM by Kinomescan method relative to control; how it was run: as §2
# [14] = target: Serine/threonine-protein kinase 33 (Homo sapiens) (UniProt Q9BYT3); experiment: Binding affinity to wild-type human full length STK33 (M1 to L514 residues) expressed in bacterial expression system assessed as remaining unbound target protein level at 1000 nM by Kinomescan method relative to control
# How it was run: (§4)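 Profiled in a KINOMEscan binding panel with the inhibitor at a single concentration of 1 μM. Binding to each kinase was read out as percent of control, relative to a DMSO control. Strong binders were defined as those with a percent control value below 1.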
# [15] = target: Receptor-interacting serine/threonine-protein kinase 4 (Homo sapiens) (UniProt P57078); experiment: Binding affinity to wild-type human partial length RIPK4 (M1 to V303 residues) expressed in mammalian expression system assessed as remaining unbound target protein level at 1000 nM by Kinomescan method relative to control
# [16] = target: Serine/threonine-protein kinase Nek7 (Homo sapiens) (UniProt Q8TDX7); experiment: Binding affinity to wild-type human full length NEK7 (M1 to S302 residues) expressed in bacterial expression system assessed as remaining unbound target protein level at 1000 nM by Kinomescan method relative to control
# How it was run: (§5)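 Single-point competition binding screen across a panel of 468 kinases and mutants, with the inhibitor at 1 μM. Binding is read out as percent of a DMSO control, and targets below 1 percent control were classed as strong binders.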
# [17] = target: Mitogen-activated protein kinase 3 (Homo sapiens) (UniProt P27361); experiment: Binding affinity to wild-type human full length ERK1 (M1 to P379 residues) expressed in bacterial expression system assessed as remaining unbound target protein level at 1000 nM by Kinomescan method relative to control; how it was run: as §5
# [18] = target: RAC-alpha serine/threonine-protein kinase (Homo sapiens) (UniProt P31749); experiment: Binding affinity to wild-type human partial length AKT1 expressed in bacterial expression system assessed as remaining unbound target protein level at 1000 nM by Kinomescan method relative to control; how it was run: as §4
# [19] = target: Serine/threonine-protein kinase DCLK1 (Homo sapiens) (UniProt O15075); experiment: Binding affinity to wild-type human partial length DCAMKL1 (L270 to A662 residues) expressed in mammalian expression system assessed as remaining unbound target protein level at 1000 nM by Kinomescan method relative to control
# [20] = target: Tyrosine-protein kinase Fer (Homo sapiens) (UniProt P16591); experiment: Binding affinity to wild-type human partial length FER (S542 to T822 residues) expressed in bacterial expression system assessed as remaining unbound target protein level at 1000 nM by Kinomescan method relative to control
# Chain of Tyrosine-protein kinase Fer (Homo sapiens) (P16591 whole entry, looked up, the tested form may be a part): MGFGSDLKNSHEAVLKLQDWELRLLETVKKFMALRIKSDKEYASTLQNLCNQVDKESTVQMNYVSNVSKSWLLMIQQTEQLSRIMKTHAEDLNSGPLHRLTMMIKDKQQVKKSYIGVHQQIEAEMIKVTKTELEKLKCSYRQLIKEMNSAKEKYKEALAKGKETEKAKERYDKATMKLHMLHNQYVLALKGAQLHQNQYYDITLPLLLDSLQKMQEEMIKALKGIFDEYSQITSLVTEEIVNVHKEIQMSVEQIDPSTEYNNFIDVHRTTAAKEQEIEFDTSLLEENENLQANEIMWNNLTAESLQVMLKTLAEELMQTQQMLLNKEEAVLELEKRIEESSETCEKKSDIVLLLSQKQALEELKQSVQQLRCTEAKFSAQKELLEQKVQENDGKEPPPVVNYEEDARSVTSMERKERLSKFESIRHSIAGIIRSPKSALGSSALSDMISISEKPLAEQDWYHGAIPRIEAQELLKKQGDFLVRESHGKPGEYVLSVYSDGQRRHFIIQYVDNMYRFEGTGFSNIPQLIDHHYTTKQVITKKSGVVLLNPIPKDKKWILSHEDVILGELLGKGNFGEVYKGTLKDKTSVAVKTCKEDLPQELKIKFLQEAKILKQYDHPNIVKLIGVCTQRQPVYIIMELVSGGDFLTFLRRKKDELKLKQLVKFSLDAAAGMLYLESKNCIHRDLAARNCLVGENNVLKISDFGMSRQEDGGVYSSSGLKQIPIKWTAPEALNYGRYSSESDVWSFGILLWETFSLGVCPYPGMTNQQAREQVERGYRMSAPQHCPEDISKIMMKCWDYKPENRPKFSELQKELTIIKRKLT
compound,measurement,setting,value
COCCN[C@H]1CC[C@H](Nc2cc(-c3csc(NCC4(C#N)CCOCC4)n3)c(Cl)cn2)CC1,Activity,[1],85%
same,Activity,[2],54%
same,Activity,[3],76%
same,Activity,[4],94%
same,Activity,[5],96%
same,Activity,[6],69%
same,Activity,[7],94%
same,Activity,[8],0.3%
same,Activity,[9],93%
same,inhibition,[10],inactive
same,Activity,[11],80%
same,Activity,[12],89%
same,Activity,[13],99%
same,Activity,[14],78%
same,Activity,[15],100%
same,Activity,[16],83%
same,Activity,[17],90%
same,Activity,[18],92%
same,Activity,[19],100%
same,Activity,[20],88%
